In ChEMBL document CHEMBL4619791, “3-Difluoroalkyl Quaternary Oxindoles Inhibit Macrophage Pyroptosis by Blocking Inflammasome Recruitment of Caspase-1” (ACS Med Chem Lett, 2020):
pEC50: −log10 of the molar value. Active and inactive are the calls of the source. The rule behind the calls is not given here.

Columns and labels:
[1] = Toxicity in zebrafish embryo; design: species or system Danio rerio; settings: in vivo
Method in brief: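 Zebrafish embryos exposed to compound. EC100 is the concentration at which all treated embryos show early lethality, embryonic defects or developmental delay.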

J774.A1 [2] = assay: Inhibition of pyroptosis in LPS-primed immortalized mouse […] cells followed by subsequent nigericin stimulation by imaging analysis; type: functional, cell-based
J774.A1 [3] = assay: Inhibition of pyroptosis in LPS-primed immortalized mouse […] cells assessed as reduction in nigericin-induced IL-beta secretion by imaging analysis; type: functional
Caspase-1 (Homo sapiens) = biological target: T1, Caspase-1 (Homo sapiens) (UniProt P29466); assay: Inhibition of pronase-mediated caspase-1 degradation in HEK293 cell lysate at 5 uM measured after 30 mins by DARTS based Western blot analysis; type: cell-free
T1 sequence (whole entry): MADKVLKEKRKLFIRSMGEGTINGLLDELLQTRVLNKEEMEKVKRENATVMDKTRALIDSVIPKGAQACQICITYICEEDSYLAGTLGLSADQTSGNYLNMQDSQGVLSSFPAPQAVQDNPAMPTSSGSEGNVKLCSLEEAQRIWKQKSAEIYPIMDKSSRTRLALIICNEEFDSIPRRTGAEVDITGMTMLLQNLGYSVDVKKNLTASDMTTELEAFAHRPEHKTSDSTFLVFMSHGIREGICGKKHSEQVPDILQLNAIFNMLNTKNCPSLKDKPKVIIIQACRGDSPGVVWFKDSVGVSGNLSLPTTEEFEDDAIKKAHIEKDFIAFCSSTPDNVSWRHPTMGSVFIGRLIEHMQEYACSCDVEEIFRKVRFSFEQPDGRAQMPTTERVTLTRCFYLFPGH
Method in brief: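 DARTS assay: cell lysates pretreated with compound, then digested with different Pronase concentrations. Caspase-1 stability read by immunoblot against a histone H3 control.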

Q: What does the source list for CCOC(CN1C(=O)C(NC(=O)OC(C)(C)C)(C(F)(F)C(=O)c2ccc(OC)cc2)c2ccccc21)OCC (stereo not drawn)?
A: EC100 [1]: > 50 µM; pEC50 (J774.A1 [2]): 4.76; Activity (J774.A1 [3]): 202.6 pg/mL

Q: For CC(C)(C)OC(=O)NC1(C(F)(F)C(=O)c2ccccc2)C(=O)Nc2ccccc21 (stereo not drawn), which EC100 [1] is on record?
A: The EC100 was > 50 µM.

Q: What about the Activity (J774.A1 [3]) of the same molecule?
A: The Activity was 240.83 pg/mL.

Q: For CCOC(CN1C(=O)C(NC(=O)OC(C)(C)C)(C(F)(F)C(=O)c2ccccc2)c2ccccc21)OCC (stereo not drawn), which EC100 [1] is on record?
A: Its EC100 is 50 µM.

Q: And the pEC50 (J774.A1 [2])?
A: The pEC50 was 5.02.

Q: And the Activity (J774.A1 [3])?
A: Its Activity is 222.04 pg/mL.

Q: For CN1C(=O)C(NC(=O)OC(C)(C)C)(C(F)(F)C(=O)c2ccccc2)c2ccccc21 (stereo not drawn), which EC100 [1] is on record?
A: The EC100 was > 50 µM.

Q: And the inhibition (Caspase-1 (Homo sapiens))?
A: Its inhibition is “inactive”.

Q: What about the Activity (J774.A1 [3]) of the same molecule?
A: The Activity was 232.64 pg/mL.

Q: Which EC100 [1] does the source give for N#CC(C#N)C1(C(F)(F)C(=O)c2ccc(Cl)cc2)C(=O)Nc2ccccc21 (stereo not drawn) here?
A: Its EC100 is 20 µM.

Q: What about the Activity (J774.A1 [3]) of the same molecule?
A: Its Activity is 252.29 pg/mL.
